Test results taken from ChEMBL document CHEMBL4308874, “Discovery and optimization of 3,4,5-trimethoxyphenyl substituted triazolylthioacetamides as potent tubulin polymerization inhibitors” (Bioorg Med Chem Lett, 2019).

How the values were obtained:
MCF7 = test: Cytotoxicity against human MCF7 cells assessed as inhibition of cell growth after 48 hrs by MTT assay; format: functional, cell-based; conditions: MCF7, 48 h
HeLa [1] = test: Cytotoxicity against human HeLa cells assessed as inhibition of cell growth after 48 hrs by MTT assay; format: functional, cell-based
HCT-116 = test: Cytotoxicity against human HCT116 cells assessed as inhibition of cell growth after 48 hrs by MTT assay; format: functional, cell-based; conditions: HCT-116, 48 h
HT-29 = test: Cytotoxicity against human HT-29 cells assessed as inhibition of cell growth after 48 hrs by MTT assay; format: functional, cell-based; conditions: HT-29, 48 h
Tubulin (Homo sapiens) = Tubulin (Homo sapiens) (UniProt P68371+Q9H4B7+P0DPH7+P68366+Q13509+Q71U36+P04350+Q3ZCM7+P07437+P68363+Q9BQE3+Q6PEY2+Q13885+Q9BVA1+Q9BUF5); test: Inhibition of tubulin (unknown origin) polymerization at 10 uM relative to control; format: protein-complex assay
Method in brief: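 Tubulin polymerization inhibition measured with compound at a final concentration of 10 μM, expressed as percent inhibition.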

Tubulin = test: Inhibition of tubulin (unknown origin) polymerization; format: protein-complex assay, Homo sapiens
HEK293 = test: Cytotoxicity against HEK293 cells assessed as inhibition of cell growth after 48 hrs by MTT assay; format: cell-based; conditions: Homo sapiens, HEK293, 48 h
HeLa [2] = test: Cell cycle arrest in human HeLa cells assessed as accumulation at G2/M phase after 48 hrs by propidium iodide staining based flow cytometry; format: functional
HeLa [3] = test: Cell cycle arrest in human HeLa cells assessed as accumulation at G0/G1 phase at 0.25 uM after 48 hrs by propidium iodide staining based flow cytometry (reference value: 66.77%); format: functional
HeLa [4] = test: Cell cycle arrest in human HeLa cells assessed as accumulation at G0/G1 phase at 0.5 uM after 48 hrs by propidium iodide staining based flow cytometry (reference value: 66.77%); format: functional
HeLa [5] = test: Cell cycle arrest in human HeLa cells assessed as accumulation at S phase at 0.25 uM after 48 hrs by propidium iodide staining based flow cytometry (reference value: 20.31%); format: functional
HeLa [6] = test: Cell cycle arrest in human HeLa cells assessed as accumulation at S phase at 0.5 uM after 48 hrs by propidium iodide staining based flow cytometry (reference value: 20.31%); format: functional
HeLa [7] = test: Cell cycle arrest in human HeLa cells assessed as accumulation at G2/M phase at 0.25 uM after 48 hrs by propidium iodide staining based flow cytometry (reference value: 12.91%); format: functional
HeLa [8] = test: Cell cycle arrest in human HeLa cells assessed as accumulation at G2/M phase at 0.5 uM after 48 hrs by propidium iodide staining based flow cytometry (reference value: 12.91%); format: functional

Structure (SMILES) | IC50 (MCF7) [µM] | IC50 (HeLa [1]) [µM] | IC50 (HCT-116) [µM] | IC50 (HT-29) [µM] | inhibition (Tubulin (Homo sapiens)) [%] | other results
COc1cc(-c2nnc(SCC(=O)Nc3ccc(N4CCCCC4)cc3)n2N)cc(OC)c1OC | > 100 | 54.9 | > 100 | 75.3 | – | –
COc1cc(-c2nnc(SCC(=O)Oc3ccc(C)cc3)n2N)cc(OC)c1OC | > 100 | > 100 | > 100 | > 100 | – | –
COc1cc(-c2nnc(SCC(=O)c3ccc(C)cc3)n2-n2cccc2)cc(OC)c1OC | > 100 | > 100 | > 100 | > 100 | – | –
COc1cccc(NC(=O)CSc2nnc(-c3cc(OC)c(OC)c(OC)c3)n2N)c1 | 52.6 | – | – | 3.15 | – | –
COc1cc(-c2nnc(SCC(=O)Nc3cccc(C)c3)n2N)cc(OC)c1OC | 47.1 | 2.96 | > 100 | 4.87 | 25 | –
CCc1ccc(NC(=O)CSc2nnc(-c3cc(OC)c(OC)c(OC)c3)[nH]2)cc1 | > 100 | 33.9 | > 100 | > 100 | 11 | –
COc1cc(-c2nnc(SCC(=O)Nc3ccc(C)cc3)n2N)cc(OC)c1OC | 26.8 | 1.61 | – | 0.82 | 55 | IC50 (Tubulin): 5.9 µM
COc1cc(-c2nnc(SCC(=O)Nc3ccc(C)c(C)c3)n2N)cc(OC)c1OC | > 100 | 0.88 | > 100 | 1.21 | 18 | –
CCc1ccc(NC(=O)CSc2nnc(-c3cc(OC)c(OC)c(OC)c3)n2N)cc1 | 25.4 | 0.05 | 71.4 | 0.84 | 38 | IC50 (HEK293): > 100 µM; Activity (HeLa [2]): Dose-dependent effect; Activity (HeLa [3]): 47.35%; Activity (HeLa [4]): 43.23%; Activity (HeLa [5]): 25.35%; Activity (HeLa [6]): 2%; Activity (HeLa [7]): 27.3%; Activity (HeLa [8]): 54.77%
COc1cc(-c2nnc(SCC(=O)Nc3c(C)cc(C)cc3C)n2N)cc(OC)c1OC | > 100 | 82.8 | > 100 | > 100 | – | –
COc1cc(-c2nnc(SCC(=O)c3ccc(Cl)cc3)n2-n2cccc2)cc(OC)c1OC | > 100 | > 100 | > 100 | > 100 | – | –
CCCc1ccc(NC(=O)CSc2nnc(-c3cc(OC)c(OC)c(OC)c3)n2N)cc1 | 41.2 | 18.7 | 41.8 | 50.8 | 19 | –
COc1ccc(NC(=O)CSc2nnc(-c3cc(OC)c(OC)c(OC)c3)[nH]2)cc1O | > 100 | > 100 | > 100 | > 100 | – | –
COc1ccc(NC(=O)CSc2nnc(-c3cc(OC)c(OC)c(OC)c3)n2-n2cccc2)cc1OC | > 100 | > 100 | > 100 | > 100 | – | –
COc1cc(-c2nnc(SCC(=O)Nc3ccc(C)cc3)[nH]2)cc(OC)c1OC | > 100 | > 100 | > 100 | > 100 | – | –
COc1ccccc1NC(=O)CSc1nnc(-c2cc(OC)c(OC)c(OC)c2)n1N | > 100 | 0.16 | 82.9 | 0.13 | 25 | IC50 (HEK293): > 100 µM

Structure (SMILES) | IC50 (MCF7) [µM] | IC50 (HeLa [1]) [µM] | IC50 (HCT-116) [µM] | IC50 (HT-29) [µM] | inhibition (Tubulin (Homo sapiens)) [%] | other results
COc1ccc(NC(=O)CSc2nnc(-c3cc(OC)c(OC)c(OC)c3)n2-n2cccc2)cc1 | > 100 | > 100 | > 100 | > 100 | – | –
COc1ccc(NC(=O)CSc2nnc(-c3cc(OC)c(OC)c(OC)c3)[nH]2)cc1 | > 100 | > 100 | > 100 | > 100 | – | –
CCCc1ccc(NC(=O)CSc2nnc(-c3cc(OC)c(OC)c(OC)c3)[nH]2)cc1 | > 100 | > 100 | > 100 | > 100 | – | –
COc1cc(-c2nnc(SCC(=O)Nc3ccc(N(C)C)cc3)n2N)cc(OC)c1OC | > 100 | 23.8 | > 100 | 43.1 | – | –
COc1cc(-c2nnc(SCC(=O)Nc3ccc(C)cc3)n2-n2cccc2)cc(OC)c1OC | > 100 | > 100 | 26.6 | 2.94 | 17 | –
COc1ccc(NC(=O)CSc2nnc(-c3cc(OC)c(OC)c(OC)c3)n2N)cc1 | > 100 | 2.96 | 61.1 | 15.2 | 24 | –
COc1ccc(NC(=O)CSc2nnc(-c3cc(OC)c(OC)c(OC)c3)n2N)cc1O | > 100 | 34.8 | > 100 | > 100 | – | –
COc1cccc(NC(=O)CSc2nnc(-c3cc(OC)c(OC)c(OC)c3)[nH]2)c1 | > 100 | > 100 | > 100 | > 100 | – | –
COc1ccc(/C=C\c2cc(OC)c(OC)c(OC)c2)cc1O [COMBRETASTATIN A4] | – | 0.007 | – | 1.96 | – | –
COc1cc(-c2nnc(SCC(=O)Nc3ccc(C(C)(C)C)cc3)n2N)cc(OC)c1OC | > 100 | 49.6 | > 100 | > 100 | – | –
COc1cc(-c2nnc(SCC(=O)Nc3ccc(C(C)C)cc3)n2N)cc(OC)c1OC | > 100 | 13.7 | 74.8 | > 100 | – | –
COc1ccc(NC(=O)CSc2nnc(-c3cc(OC)c(OC)c(OC)c3)n2N)cc1OC | > 100 | 54.2 | > 100 | > 100 | – | –
COc1cc(-c2nnc(SCC(=O)Nc3ccc(C)cc3F)n2N)cc(OC)c1OC | > 100 | 0.04 | > 100 | 0.13 | – | IC50 (HEK293): 61.1 µM
COc1cc(-c2nnc(SCC(=O)NC3CCCCC3)n2N)cc(OC)c1OC | 80.6 | 59.7 | > 100 | > 100 | – | –
COc1cc(-c2nnc(SCC(=O)N(C)c3ccc(C)cc3)n2N)cc(OC)c1OC | > 100 | 21.3 | > 100 | > 100 | 21 | –
